High-throughput results deposited in PubChem BioAssay by several laboratories.
An excerpt weighted towards active compounds, which were near 2.6% of everything screened.
SENP8 block-1: inhibitors of human SENP8 protease | 0.64% of 360,000 active | recombinant SENP8, Nedd8 substrate fluorescence | Q96LD8 | inhibition, % at 20 µM | AID 602440; in the data active = inhibition mostly above about 40%, no sharp cut-off; inactive = mostly below about 27%
Target sequence (Q96LD8 whole entry, looked up): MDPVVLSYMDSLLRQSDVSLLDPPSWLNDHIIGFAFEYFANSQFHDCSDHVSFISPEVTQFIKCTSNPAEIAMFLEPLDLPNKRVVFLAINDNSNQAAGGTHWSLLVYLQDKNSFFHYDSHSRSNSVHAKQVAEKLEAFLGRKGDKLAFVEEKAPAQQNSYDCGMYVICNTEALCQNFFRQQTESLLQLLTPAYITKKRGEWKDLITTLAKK
SENP7 inh: blocks the human protease SENP7; Q9BQF6; recombinant SENP7, Z-RLRGG-aminoluciferin luminescence, 40 min; inhibition, % at 5 µM; 1.5% of 330,000 active; AID 434973;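 active = inhibition above about 50% at the single test dose, limit read from the data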
Target sequence (Q9BQF6 706-1050 limits assumed): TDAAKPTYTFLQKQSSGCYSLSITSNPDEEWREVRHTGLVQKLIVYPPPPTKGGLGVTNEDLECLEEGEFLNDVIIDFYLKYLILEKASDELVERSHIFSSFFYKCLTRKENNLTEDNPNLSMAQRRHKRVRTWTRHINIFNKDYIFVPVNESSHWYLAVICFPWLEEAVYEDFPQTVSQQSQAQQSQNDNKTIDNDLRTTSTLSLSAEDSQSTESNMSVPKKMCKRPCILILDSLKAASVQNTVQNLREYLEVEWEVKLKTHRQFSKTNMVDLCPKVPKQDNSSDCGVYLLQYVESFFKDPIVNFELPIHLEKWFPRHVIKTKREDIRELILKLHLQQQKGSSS
SENP8 block-2: SENP8 protease inhibition | Q96LD8 | purified SENP8, Z-RLRGG-aminoluciferin cleavage, luminescence | inhibition, % at 10 µM | 1.2% of 330,000 active; in the data active = inhibition above about 50%
SENP1 FRET inh: blocks the human SENP1 SUMO protease catalytic domain; inhibition, % at 10 µM; recombinant SENP1 catalytic domain, CyPet-SUMO1-YPet FRET cleavage; 0.21% of 360,000 active; Q9P0U3;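 active = inhibition at least 30% at 10 µM, raw YFP signal under a set limit, fluorescence ratio 0.5 to 1.5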
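Test system: human SENP1 catalytic domain; medium: Tris pH 8 buffer plus EDTA, NaCl, BME, BSA, NP40, catalase; incubation: 50 min reaction at room temperature; technique: FRET, CFP and YFP emission; controls: no-enzyme low control and enzyme-plus-DMSO high control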
Platelet DG rel: modulates dense granule release in human platelets; AID 1663; inhibition, %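 (compounds screened at 7.5 µM in platelet-rich plasma)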; human platelet-rich plasma, SFLLRN dense granule ATP release, luminescence; 0.22% of 300,000 active;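 active = mean replicate score, as percent of positive control, at or above 50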
SENP6 block: SENP6 protease inhibition. Q9GZR1. Recombinant SENP6 catalytic domain, aminoluciferin luminescence. inhibition, % at 10 µM. 1.8% of 330,000 active. AID 2599;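 active = inhibition above about 50% at the single tested dose, limit read from the data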
SENP8 confirm: confirmation of human SENP8 protease inhibitors | shares compounds with SENP7 inh | Recombinant SENP8, Z-RLRGG-aminoluciferin luminescence, 60 min | inhibition, % at 12.5 µM | 40% of 6,200 active;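 active = mean inhibition across replicates above about 50%, limit read from the data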
SENP6 conf: confirmation of human SENP6 protease inhibitors. 58% of 6,200 active. inhibition, % at 12.5 µM. shares compounds with SENP7 inh. recombinant SENP6, Z-RLRGG-aminoluciferin luminescence
SENP7 conf: confirmation of human SENP7 protease inhibitors | shares compounds with SENP7 inh | recombinant SENP7, Z-RLRGG-aminoluciferin luminescence, 40 min | inhibition, % at 12.5 µM | 69% of 6,200 active | AID 488917
Casp3 select: inhibits human caspase-3 in SENP selectivity test; shares compounds with SENP7 inh; purified caspase-3, Z-DEVD-aminoluciferin luminescence, 60 min; inhibition, % at 12.5 µM; 60% of 6,200 active;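 active = mean inhibition above about 50%, limit read from the data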
SENP luc ctr: luminescence interference (SENP counter-screen) | shares compounds with SENP7 inh | Pre-incubated SENP8/Z-RLRGG-aminoluciferin, luciferase luminescence interference | inhibition, % at 12.5 µM | 39% of 6,200 active | AID 488919;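 active = mean inhibition above about 50% when retested at one dose, limit read from the data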
A number is an active result; . = inactive; ? = inconclusive; / = no result shown.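 Rule for the calls, unless noted: active = mean inhibition above about 50% in the one-dose retest (limit read from the data); inactive = the rest.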

SMILES | SENP8 block-1 | SENP7 inh | SENP8 block-2 | SENP1 FRET inh | Platelet DG rel | SENP6 block | SENP8 confirm | SENP6 conf | SENP7 conf | Casp3 select | SENP luc ctr
O=C(N/N=C/c1ccc(OC(=O)c2ccccc2Cl)cc1)c1ccccn1 | . | 71 | . | . | . | . | . | . | . | . | .
Cc1ccc(/C=C(\NC(=O)c2ccccc2)C(=O)NCC2CCCO2)o1 (stereo not drawn) | . | . | . | . | . | . | / | / | / | / | /
COc1ccc(-n2cc3ccc([N+](=O)[O-])cc3n2)cc1 | . | 86.9 | 78.3 | . | . | 78.0 | . | 50.7 | 71.6 | 59.4 | .
Cc1cc(=O)[nH]c(N/N=C/c2ccc(Br)s2)n1 | . | . | . | . | . | . | / | / | / | / | /
Cc1occc1C(=O)N/N=C/C=C/c1ccccc1 | . | 55 | . | . | . | 58 | 70 | 68 | 91 | 86 | 70
C/C(=N\OC(=O)c1ccccc1F)c1nccs1 | . | 79 | . | . | . | 79 | 60 | 53 | 92 | . | .
Cc1ccc2c(c1)COc1c3ccc(C(=O)N4CCOCC4)cc3nn1-2 | . | 69 | . | . | . | 71 | 72 | 69 | 90 | 88 | 76
Cc1ccc(O)c(-c2cc(-c3cccc(F)c3)n[nH]2)c1 | . | . | . | . | . | . | / | / | / | / | /
O=C(COc1ccccc1CNC[C@H]1O[C@@H](n2ccc(=O)[nH]c2=O)[C@H](O)[C@@H]1O)N1CCCCC1 | . | / | / | . | / | / | / | / | / | / | /
Cc1ccc(Nc2ncnc3c2oc2ccccc23)cc1 | . | . | . | . | . | 66.3 | . | . | 74.1 | . | .
CCC(=O)Nc1ccc(NC(=S)NC(=O)c2cc3ccccc3o2)cc1 | . | . | . | . | . | . | / | / | / | / | /
Nc1ccc(C(=O)N/N=C/c2cn(Cc3ccccc3F)c3ccccc23)cc1 | . | . | . | . | . | . | / | / | / | / | /
O=C(Nc1ccccc1Cl)c1cc(C2CCCN(C(=O)c3cccs3)C2)on1 (stereo not drawn) | . | / | / | . | / | / | / | / | / | / | /
Cc1csc(NC(=O)c2cc3c(s2)CCC3)n1 | . | 87 | 82 | . | . | 90 | 89 | 88 | 99 | 89 | 91
COc1cccc2cc(C(=O)c3ccccc3)oc12 | . | 62.0 | 60.6 | . | . | 72.9 | . | 59.5 | 84.3 | 60.7 | 64.0
COc1cc2ccccc2cc1C(=O)Nc1ccc(O)cc1 | . | 56.8 | . | . | . | 63.1 | . | . | 87.2 | 59.7 | .
CCOC(=O)CCCCCC(=O)Nc1ccc2c(c1)C(=O)N([C@@H](C)CO)C[C@H](C)[C@H](CN(C)C(=O)NC(C)C)OCCCC[C@H](C)O2 | . | / | / | . | / | / | / | / | / | / | /
Cc1nc(NC(=O)c2cc3c(s2)CCCCC3)sc1C(=O)N(C)C | . | . | . | . | . | . | / | / | / | / | /
CCNC(=O)C1CCCN(C(=O)c2cc(C)oc2C)CC1 (stereo not drawn) | . | / | / | . | / | / | / | / | / | / | /
NC(=S)Nc1cc2ccccc2c2ccccc12 | . | . | . | . | . | . | / | / | / | / | /
COc1ccc2nc(NC(=O)c3ccccc3O)sc2c1 | . | 82 | 86 | . | . | 84 | . | . | 70 | 60 | .
CC(=O)Nc1ccc2nc(NC(=O)c3ccc([N+](=O)[O-])s3)sc2c1 | / | . | . | / | . | 64 | . | . | . | . | .
CCOC(=O)C1=NN(c2ccccc2)C(=O)/C1=C\c1ccc(N(C)C)cc1 | . | . | . | . | . | . | / | / | / | / | /
CN1CCN(C2CN(C3CCCC3)S(=O)(=O)C2)CC1 (stereo not drawn) | . | / | / | . | / | / | / | / | / | / | /
Clc1ccc(OCc2cn3ccccc3n2)c2ncccc12 | . | . | . | . | . | . | / | / | / | / | /
SMILES | SENP8 block-1 | SENP7 inh | SENP8 block-2 | SENP1 FRET inh | Platelet DG rel | SENP6 block | SENP8 confirm | SENP6 conf | SENP7 conf | Casp3 select | SENP luc ctr
CC(=O)Nc1c(Cl)cc2c(c1Cl)Cc1cc(C#N)ccc1-2 | . | / | / | . | / | / | / | / | / | / | /
O=C(O)c1ccc(Nc2cnc3ccccc3n2)cc1 | . | 97 | 88 | . | . | 93 | 92 | 92 | 100 | 97 | 87
CN(C)S(=O)(=O)c1cccc(NC(=S)Nc2cccc3cnccc23)c1 | . | / | / | . | . | / | / | / | / | / | /
CCOc1ccc(-c2nc(CCl)cs2)cc1 | . | . | . | . | ? | 52 | 54 | 70 | 91 | 67 | .
O=C(NN1C(=O)C2C3C=CC(C3)C2C1=O)c1ccccc1 (stereo not drawn) | . | . | . | . | . | . | / | / | / | / | /
CCOc1ccc(C(=O)N/N=C/c2c(C)[nH]c(=O)[nH]c2=O)cc1 | / | . | . | / | . | . | / | / | / | / | /
O=C(c1cc2ccccc2s1)N1CCOCC1 | . | . | . | . | . | . | / | / | / | / | /
Cc1ccnc(NC(=O)/C=C/c2cccs2)c1 | . | 67 | 57 | . | . | 86 | 71 | 71 | 91 | 83 | .
CC(C)(C)S(=O)(=O)N1Cc2ccc(CO)cc2[C@@H]1CCO | . | / | / | . | / | / | / | / | / | / | /
CCCCN(C)C(=O)c1cc2cc3ccc(OC)cc3nc2s1 | . | 95.5 | 91.3 | . | . | 91.4 | 90.6 | 96.7 | 101.4 | 96.3 | 54.2
CCc1ccc(C(=O)COC(=O)c2n[nH]c3ccccc23)cc1 | . | 74 | 77 | . | . | . | . | 78 | 93 | 61 | .
COCCCNC(=O)c1cc2c(s1)CS(=O)(=O)C2 | . | . | . | . | . | . | / | / | / | / | /
O=C(O)c1cc(N=Cc2c(O)c3ccccc3oc2=O)ccc1O | . | 91 | 74 | . | . | 94 | 93 | 86 | 101 | . | 95
CCOC(=O)C1CCN(c2ccc(-c3cccs3)nn2)CC1 | . | 95.3 | 91.0 | . | . | 95.6 | 93.7 | 93.6 | 100.0 | 96.2 | 90.0
COc1ccccc1C(=O)NCCC(=O)Nc1ccc(S(=O)(=O)N2CC(C)CC(C)C2)cc1 (stereo not drawn) | . | . | . | . | / | . | / | / | / | / | /
Cn1cccc1C(=O)NCc1ccc(Cl)cc1 | . | . | . | . | . | . | / | / | / | / | /
CSc1nsc(NC(=O)OCc2ccc(Cl)cc2)n1 | . | . | . | . | . | . | / | / | / | / | /
O=C(Nc1ccncc1)c1cc(C2CCCCN2C(=O)CCCc2ccccc2)on1 (stereo not drawn) | . | / | / | . | / | / | / | / | / | / | /
C=CCn1c(SCc2nc(N)nc(N3CCCCC3)n2)nnc1-c1ccco1 | . | 61 | . | . | . | . | . | . | . | . | .
Cc1cc(C(=O)N/N=C/c2ccccc2)c(C)o1 | . | 74 | . | . | . | . | 59 | 57 | 85 | 83 | 60
Cn1cccc1C(=O)N/N=C/c1c(Cl)cccc1Cl | . | 83 | 76 | . | . | 79 | 83 | 82 | 72 | 91 | .
